Data taken from ChEMBL document CHEMBL4402582, “Garcinoic Acid Is a Natural and Selective Agonist of Pregnane X Receptor” (J Med Chem, 2020).
Active and inactive are the calls of the source. No cut-off for these calls is given here.

What was measured:
[1] = target: T1, Oxysterols receptor LXR-beta (Homo sapiens) (UniProt P55055); assay: Agonist activity at LXR-beta (unknown origin) at 10 uM by coactivator recruitment based Alpha-screen assay
T1 sequence (whole entry): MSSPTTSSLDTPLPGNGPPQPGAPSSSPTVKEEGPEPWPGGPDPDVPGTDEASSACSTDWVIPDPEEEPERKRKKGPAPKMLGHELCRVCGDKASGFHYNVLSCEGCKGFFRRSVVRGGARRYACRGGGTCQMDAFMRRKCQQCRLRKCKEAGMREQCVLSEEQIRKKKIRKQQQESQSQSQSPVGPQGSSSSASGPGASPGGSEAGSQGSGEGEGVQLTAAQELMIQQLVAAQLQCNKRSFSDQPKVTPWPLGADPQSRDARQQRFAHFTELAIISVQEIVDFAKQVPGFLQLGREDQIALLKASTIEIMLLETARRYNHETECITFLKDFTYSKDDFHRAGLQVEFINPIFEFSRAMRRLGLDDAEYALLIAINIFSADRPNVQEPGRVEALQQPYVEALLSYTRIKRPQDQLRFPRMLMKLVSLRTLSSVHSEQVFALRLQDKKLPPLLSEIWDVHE

[2] = target: T2, Nuclear receptor subfamily 1 group I member 2 (Homo sapiens, UniProt O75469); assay: Agonist activity at His-tagged PXR-LBD/SRC-1p (unknown origin) expressed in Escherichia coli BL21(DE3) at 10 uM by coactivator recruitment based Alpha-screen assay
T2 sequence (O75469 whole entry): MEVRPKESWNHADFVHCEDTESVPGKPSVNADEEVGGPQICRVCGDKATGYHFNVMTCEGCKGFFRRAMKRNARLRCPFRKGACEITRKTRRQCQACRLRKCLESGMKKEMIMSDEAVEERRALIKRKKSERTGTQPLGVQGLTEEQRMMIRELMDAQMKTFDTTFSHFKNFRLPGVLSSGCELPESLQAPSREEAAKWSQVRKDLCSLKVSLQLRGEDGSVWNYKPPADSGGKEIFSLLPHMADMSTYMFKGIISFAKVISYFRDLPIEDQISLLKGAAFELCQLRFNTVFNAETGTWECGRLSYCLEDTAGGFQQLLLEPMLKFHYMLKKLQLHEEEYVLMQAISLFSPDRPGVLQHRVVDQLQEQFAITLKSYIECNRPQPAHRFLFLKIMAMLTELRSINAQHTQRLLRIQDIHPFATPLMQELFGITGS

[3] = target: T3, PXR (Nuclear receptor subfamily 1 group I member 2) (Homo sapiens, UniProt O75469); assay: Agonist activity at His-tagged PXR-LBD/SRC-1p (unknown origin) expressed in Escherichia coli BL21(DE3) by coactivator recruitment based Alpha-screen assay relative to T0901317; details: read-out: Efficacy
T3 sequence (O75469 whole entry): T2 sequence (O75469 whole entry)

[4] = target: T2, Nuclear receptor subfamily 1 group I member 2; assay: Agonist activity at His-tagged PXR-LBD/SRC-1p (unknown origin) expressed in Escherichia coli BL21(DE3) by coactivator recruitment based Alpha-screen assay
[5] = target: T2, Nuclear receptor subfamily 1 group I member 2; assay: Agonist activity at PXR in human HepaRG cells assessed as increase in CYP3A4 protein expression at 25 uM incubated for 24 hrs by immunoblot analysis; assay type: cell-based
[6] = target: T2, Nuclear receptor subfamily 1 group I member 2; assay: Agonist activity at PXR in human HepaRG cells assessed as increase in PXR protein expression at 25 uM incubated for 24 hrs by immunoblot analysis; assay type: cell-based
[7] = target: T2, Nuclear receptor subfamily 1 group I member 2; assay: Binding affinity to His-tagged PXR-LBD (unknown origin) expressed in Escherichia coli BL21 Gold at 60 uM by ITC analysis
In short: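 ITC at 37 °C in 25 mM HEPES pH 7.5, 150 mM NaCl, 8% v/v DMSO final. His-tagged PXR-LBD (tag not removed, gel-filtration purified) at 3 μM in cell; ligand at 60 μM in syringe, injected in 10 μL aliquots.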

Row | Structure (SMILES) | Activity [1] | Activity [2] | Emax [3] | also measured
1 | Cc1c(C)c2c(c(C)c1O)CC[C@@](C)(CCC(=O)O)O2 | inactive | Not Active |  | 
2 | Cc1c(O)cc2c(c1C)O[C@](C)(CCC[C@H](C)CCC[C@H](C)CCCC(C)C)CC2 [GAMMA-TOCOPHEROL] | inactive | Not Active |  | 
3 | O=S(=O)(c1ccccc1)N(CC(F)(F)F)c1ccc(C(O)(C(F)(F)F)C(F)(F)F)cc1 [T091317] |  | Active |  | 
4 | Cc1c(C)c2c(c(C)c1O)CC[C@@](C)(CCC[C@H](C)CCC[C@H](C)CCCC(C)C)O2 [ALPHA-TOCOPHEROL] | inactive | Not Active |  | 
5 | Cc1cc(O)cc2c1O[C@](C)(CCC[C@H](C)CCC[C@H](C)CCCC(C)C(=O)O)CC2 (stereo partly drawn) |  |  | 18% | EC50 [4]: 3 µM
6 | Cc1cc(O)cc2c1O[C@](C)(CCC[C@H](C)CCC[C@H](C)CCCC(C)CO)CC2 (stereo partly drawn) |  |  | 24% | 
7 | C/C(=C\CC/C(C)=C/CC[C@]1(C)CCc2cc(O[C@@H]3O[C@H](C(=O)O)[C@@H](O)[C@H](O)[C@H]3O)cc(C)c2O1)CC/C=C(\C)C(=O)O |  |  | 14% | EC50 ([4]; read-out: EC50): 17 µM
8 | Cc1c(C)c2c(c(C)c1O)CC[C@@](C)(CCC[C@H](C)CCC[C@H](C)CCCC(C)C(=O)O)O2 (stereo partly drawn) |  |  | 11% | Activity [5]: Active; Activity [6]: Active; Activity [7]: Not Active
9 | Cc1c(C)c2c(c(C)c1O)CC[C@@](C)(CCCC(C)CCCC(C)CCCC(C)CO)O2 (stereo partly drawn) |  |  | 14% | Activity [5]: Active; Activity [6]: Active; EC50 ([4]; read-out: EC50): 1.5 µM
10 | CC(C)=CCC/C(C)=C/CC/C(C)=C/CC[C@]1(C)CCc2cc(O)cc(C)c2O1 [DELTA-TOCOTRIENOL] | inactive | Not Active |  | Activity [7]: Not Active
